Assays:
[1] = target: T1, Corticotropin-releasing factor receptor 1 (Homo sapiens, UniProt P34998); experiment: Inhibition of recombinant corticotropin releasing factor receptor 1 assayed using nonselective [125I]-labeled agonist [Tyr0,Glu1,Nle17]-sauvagine
T1 sequence (P34998 whole entry): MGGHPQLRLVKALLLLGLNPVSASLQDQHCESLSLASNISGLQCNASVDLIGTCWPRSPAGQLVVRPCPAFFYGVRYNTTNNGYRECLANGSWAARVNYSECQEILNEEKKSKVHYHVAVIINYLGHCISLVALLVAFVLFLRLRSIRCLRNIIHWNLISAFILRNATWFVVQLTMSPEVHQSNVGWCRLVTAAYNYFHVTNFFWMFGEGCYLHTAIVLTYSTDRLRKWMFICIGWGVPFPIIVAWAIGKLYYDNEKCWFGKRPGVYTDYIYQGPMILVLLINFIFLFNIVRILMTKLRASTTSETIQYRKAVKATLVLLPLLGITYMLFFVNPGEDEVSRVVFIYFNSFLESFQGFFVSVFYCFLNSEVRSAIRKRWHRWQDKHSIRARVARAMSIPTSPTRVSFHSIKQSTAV
Outline: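 Crude plasma membranes from stable CHO lines expressing hCRF1 or mCRF2β, stored in 10% sucrose at -80 °C. Incubated 90 min at room temperature, then washed and filtered. IC50 taken from one representative assay, repeated at least twice.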

[2] = target: Corticotropin-releasing factor receptor 2 (Mus musculus) (UniProt Q60748); experiment: Inhibition of recombinant mouse corticotropin releasing factor receptor 2 beta (CRF2beta) assayed using nonselective [125I]-labeled agonist [Tyr0,Glu1,Nle17]-sauvagine as radioligand
Sequence of Corticotropin-releasing factor receptor 2 (Mus musculus) (Q60748 whole entry, looked up): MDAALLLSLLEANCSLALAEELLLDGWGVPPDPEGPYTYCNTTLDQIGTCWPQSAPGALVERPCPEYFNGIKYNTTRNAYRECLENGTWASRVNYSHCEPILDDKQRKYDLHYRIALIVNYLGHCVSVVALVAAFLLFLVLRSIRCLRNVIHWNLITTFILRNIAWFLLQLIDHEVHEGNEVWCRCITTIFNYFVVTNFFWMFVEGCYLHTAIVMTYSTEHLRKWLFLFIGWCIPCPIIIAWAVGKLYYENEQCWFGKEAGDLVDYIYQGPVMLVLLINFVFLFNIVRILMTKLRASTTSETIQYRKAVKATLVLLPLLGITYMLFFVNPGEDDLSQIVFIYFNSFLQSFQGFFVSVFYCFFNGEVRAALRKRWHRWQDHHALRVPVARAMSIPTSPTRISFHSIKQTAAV

IC50 [1]: 0.24 nM | IC50 [2]: 1.2 nM
Compound: CCCC[C@H](NC(=O)[C@H](CCCCN)NC(=O)[C@H](CCCN=C(N)N)NC(=O)[C@H](CC(C)C)NC(=O)[C@](C)(CC(C)C)NC(=O)[C@H](Cc1c[nH]cn1)NC(=O)[C@@H](Cc1ccccc1)NC(=O)[C@H](CO)NC(=O)[C@H](CC(C)C)NC(=O)[C@H](CC(=O)O)NC(C)=O)C(=O)N[C@H](C(=O)N[C@@H](CCC(=O)O)C(=O)N[C@H](C(=O)N[C@@H](CCC(=O)O)C(=O)N[C@@H](CCCCN)C(=O)N[C@@H](CCC(N)=O)C(=O)N[C@@H](CCC(=O)O)C(=O)N[C@@H](CCCCN)C(=O)N[C@@H](CCC(=O)O)C(=O)N[C@@H](CCCCN)C(=O)N[C@@H](CCC(N)=O)C(=O)N[C@H]1CCC(=O)NCCCC[C@@H](C(=O)N[C@@H](CC(N)=O)C(=O)N[C@@H](CCCN=C(N)N)C(=O)N[C@@H](CC(C)C)C(=O)N[C@@H](CC(C)C)C(=O)N[C@@H](CC(C)C)C(=O)N[C@@H](CC(=O)O)C(=O)N[C@@](C)(CC(C)C)C(=O)N[C@H](C(N)=O)[C@@H](C)CC)NC(=O)[C@H](C)NC(=O)[C@H](C)NC1=O)[C@@H](C)CC)[C@@H](C)CC

Reference: ChEMBL document CHEMBL1135628, “Potent and long-acting corticotropin releasing factor (CRF) receptor 2 selective peptide competitive antagonists” (J Med Chem, 2002)
